{"source": "paper PMC2266615", "about": "(The Journal of General Physiology, 2005)", "key": {"[1]": {"settings": "extrapolated from peptide binding, [lipid]eff > 10^−2 M"}, "[2]": {"test_system": "ErbB1", "settings": "cardiac fibroblasts; ref Murasawa et al., 1998; cited from earlier work"}, "[3]": {"test_system": "ErbB1", "experiment": "EGF-mediated ErbB1 autophosphorylation in Cos1 cells", "type": "cell-based"}, "[4]": {"test_system": "ErbB1", "settings": "ref Li et al., 2004a, cited from earlier work; for steady-state ErbB1 autophosphorylation: times >20 min; for initial peak of ErbB1 autophosphorylation: two other cell types"}, "[5]": {"test_system": "ErbB1", "settings": "ref Li et al., 2004a; cited from earlier work"}, "[6]": {"experiment": "effect of added agents on binding of ErbB1", "settings": "2 μM sphingosine; PC/PS vesicles"}, "[7]": {"test_system": "ErbB1", "settings": "A431 cells, 5 min after EGF; ref Friedman et al., 1989; cited from earlier work"}, "[8]": {"molecular_target": "calmodulin (Ca/CaM) (Homo sapiens, UniProt P0DP23)", "experiment": "Ca/CaM binding by competition with PC/PS vesicles", "design": "species or system bovine brain and human brain", "settings": "2:1 PC/PS LUVs, 100 mM KCl, 1 mM MOPS, pH 7.0, 100 μM EGTA + 120 μM Ca2+; trace peptide ~5 nM; centrifugation; fit of Eq. 2", "method_in_brief": "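Trace (~5 nM) [3H]NEM-labelled test peptide mixed with 100-nm sucrose-loaded 2:1 PC/PS LUVs (total lipid 2 × 10−5 M; repeats with 3:1 PC/PS) and varied bovine or human brain CaM. Spun 100,000 g for 1 h. Percent bound from supernatant/pellet counts; KCaM from a competition equation (Eq. 2) fit.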"}, "[9]": {"type": "binding", "settings": "for rate of removal from vesicles by Ca/CaM: 2 μM Ca/CaM", "method_in_brief": "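Stopped-flow fluorescence mixing of two solutions. The second holds 0.5–7 μM CaM with 50 μM CaCl2. Both contain 100 mM KCl and 1 mM MOPS, pH 7.0. Time constants τ come from exponential fluorescence rise; the transfer rate constant is the slope of 1/τ against [CaM].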"}, "[10]": {"molecular_target": "ErbB1(645–660) peptide with a phosphorylated Thr654 (human (from the printed accession P00533))", "experiment": "centrifugation of vesicles"}, "[11]": {"test_system": "A431 cells", "settings": "ref Hughes et al., 1991, cited from earlier work; for intracellular [Ca2+]: EGF"}, "[12]": {"test_system": "hepatocytes", "settings": "EGF, in the next 2–3 min, ref Nojiri and Hoek, 2000; cited from earlier work"}, "[13]": {"test_system": "ErbB1", "settings": "membranes and solubilized form; ref Davis et al., 1988; cited from earlier work"}}, "note": "Where two headings read alike, the source gives them in different places. The star is where a group is joined. acrylodan = 6-acryloyl-2-dimethylaminonaphthalene, CN(C)c1ccc2cc(C(=O)CC*)ccc2c1"}
{"compound": "645–660 region of ErbB1: tethered 645–660 region of ErbB1 (RRRHIVRKRTLRRLLQ; UniProt P00533 669-684, looked up, fragment)", "values": [{"measurement": "ratio of bound/free = K[lipid]eff", "setting": "[1]", "result": "> 100"}, {"measurement": "time bound to the plasma membrane (tethered region)", "setting": "[1]", "result": "> 99", "unit": "%"}]}
{"compound": "CC(=O)OCOC(=O)CN(CC(=O)OCOC(C)=O)c1ccccc1OCCOc1ccccc1N(CC(=O)OCOC(C)=O)CC(=O)OCOC(C)=O", "note": "[BAPTA-AM]", "values": [{"measurement": "angiotensin II–stimulated ErbB1 transactivation", "setting": "[2]", "result": "inhibit"}]}
{"compound": "NCCCCCCNS(=O)(=O)c1cccc2c(Cl)cccc12", "note": "[W-7]", "values": [{"measurement": "ErbB1 receptor levels", "setting": "[3]; 20–50 μM W-7, anti-ErbB1 reprobe", "result": "did not affect receptor levels"}, {"measurement": "inhibition of EGF-mediated ErbB1 tyrosine phosphorylation", "setting": "[3]; 20–50 μM for 30 min, then 100 ng/ml EGF 10 min, Western blot 4G10", "result": "dose-dependent inhibition"}, {"measurement": "steady-state ErbB1 autophosphorylation", "setting": "[4]", "result": "not the steady-state value"}, {"measurement": "initial peak of ErbB1 autophosphorylation", "setting": "[4]", "result": "inhibit the initial peak"}, {"measurement": "angiotensin II–stimulated ErbB1 transactivation", "setting": "[2]", "result": "inhibit"}, {"measurement": "tyrosine kinase activity of purified ErbB1", "setting": "[5]", "result": "do not inhibit"}]}
{"compound": "NCCCCNS(=O)(=O)c1ccc2ccccc2c1", "note": "[W-12]", "values": [{"measurement": "steady-state ErbB1 autophosphorylation", "setting": "[4]", "result": "not the steady-state value"}, {"measurement": "initial peak of ErbB1 autophosphorylation", "setting": "[4]", "result": "inhibit the initial peak"}, {"measurement": "tyrosine kinase activity of purified ErbB1", "setting": "[5]", "result": "do not inhibit"}]}
{"compound": "NCCCCNS(=O)(=O)c1ccc2c(Cl)cccc2c1", "note": "[W-13]", "values": [{"measurement": "steady-state ErbB1 autophosphorylation", "setting": "[4]", "result": "not the steady-state value"}, {"measurement": "initial peak of ErbB1 autophosphorylation", "setting": "[4]", "result": "inhibit the initial peak"}, {"measurement": "tyrosine kinase activity of purified ErbB1", "setting": "[5]", "result": "do not inhibit"}]}
{"compound": "CCCCCCCCCCCCC/C=C/[C@@H](O)[C@@H](N)CO", "note": "[sphingosine]", "values": [{"measurement": "ErbB1(645–660) peptide desorbed from vesicles", "setting": "[6]", "result": 75, "unit": "%"}]}
{"compound": "C/C=C(/C)C(=O)O[C@H]1C(C)=C2[C@H]([C@@H]1OC(=O)CCCCCCC)[C@@](C)(OC(C)=O)C[C@H](OC(=O)CCC)[C@@]1(O)[C@H]2OC(=O)[C@@]1(C)O", "note": "[thapsigargin]", "values": [{"measurement": "receptor autophosphorylation", "setting": "[7]", "result": "inhibit receptor autophosphorylation"}]}
{"compound": "ErbB2(676–692): peptide corresponding to the juxtamembrane region of ErbB2 (Ac-CKRRQQKIRKYTMRRLLQ-NH2; not fully specified (residue 1))", "values": [{"measurement": "Ca/CaM Association Constant (KCaM)", "setting": "[8]", "result": "6e+07", "unit": "M⁻¹"}]}
{"compound": "ErbB3(667–683): peptide corresponding to the juxtamembrane region of ErbB3 (Ac-CRGRRIQNKRAMRRYLER-NH2; not fully specified (residue 1))", "values": [{"measurement": "Ca/CaM Association Constant (KCaM)", "setting": "[8]", "result": "3e+06", "unit": "M⁻¹"}]}
{"compound": "ErbB4(676–692): peptide corresponding to the juxtamembrane region of ErbB4 (Ac-CRRKSIKKKRALRRFLET-NH2; not fully specified (residue 1))", "values": [{"measurement": "Ca/CaM Association Constant (KCaM)", "setting": "[8]", "result": "2e+07", "unit": "M⁻¹"}]}
{"compound": "acrylodan-labeled ErbB1(645–660): ErbB1(645–660) labeled with acrylodan (Ac-C(acrylodan)RRRHIVRKRTLRRLLQ-NH2; SMILES CC[C@H](C)[C@H](NC(=O)[C@H](Cc1c[nH]cn1)NC(=O)[C@H](CCCNC(=N)N)NC(=O)[C@H](CCCNC(=N)N)NC(=O)[C@H](CCCNC(=N)N)NC(=O)[C@H](CSCCC(=O)c1ccc2cc(N(C)C)ccc2c1)NC(C)=O)C(=O)N[C@H](C(=O)N[C@@H](CCCNC(=N)N)C(=O)N[C@@H](CCCCN)C(=O)N[C@@H](CCCNC(=N)N)C(=O)N[C@H](C(=O)N[C@@H](CC(C)C)C(=O)N[C@@H](CCCNC(=N)N)C(=O)N[C@@H](CCCNC(=N)N)C(=O)N[C@@H](CC(C)C)C(=O)N[C@@H](CC(C)C)C(=O)N[C@@H](CCC(N)=O)C(N)=O)[C@@H](C)O)C(C)C)", "values": [{"measurement": "rate of removal from vesicles by Ca/CaM", "setting": "[9]; 10% PS", "result": 100, "unit": "s⁻¹"}, {"measurement": "rate of removal from vesicles by Ca/CaM", "setting": "[9]; 15% PS", "result": 10, "unit": "s⁻¹"}, {"measurement": "transfer rate constant (slope of 1/τ vs. [CaM])", "setting": "[9]; 85:15 PC/PS vesicles (15% PS)", "result": "5e+06", "unit": "M⁻¹ s⁻¹"}, {"measurement": "lifetime of peptide on vesicles", "setting": "[9]; 85:15 PC/PS vesicles, without Ca/CaM", "result": "~0.3", "unit": "s"}]}
{"compound": "calcium/calmodulin (from UniProt P0DP23 1-149) (natural protein)", "values": [{"measurement": "fold reduction of KCaM against the unphosphorylated peptide", "setting": "[10]", "result": 20, "unit": "fold"}]}
{"compound": "epidermal growth factor [EGF]", "values": [{"measurement": "increase of intracellular [Ca2+]", "setting": "[11]; 30 nM EGF, ∼5 min", "result": "about fivefold"}, {"measurement": "intracellular [Ca2+]", "setting": "[11]; 5 min", "result": 600, "unit": "nM"}, {"measurement": "intracellular [Ca2+]", "setting": "[11]; by 15 min", "result": 150, "unit": "nM"}, {"measurement": "intracellular [Ca2+]", "setting": "[12]", "result": 150, "unit": "nM"}, {"measurement": "ErbB1 activation", "setting": "[13]", "result": "can activate ErbB1 both in membranes and in solubilized form"}]}
